Experiments:
KB = assay: Antiproliferative activity against human KB cells after 72 hrs by SRB assay; format: functional, cell-based
Outline: (§1)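 Cells grown in RPMI-1640 with 2 mM L-glutamine, 25 mM HEPES, 10% FBS, penicillin/streptomycin and amphotericin B. KB-VIN maintained with 100 nM vincristine. Freshly trypsinized cells seeded at 4000–7500 per well, depending on doubling time, together with compounds for 72 h. Fixed in 10% TCA, stained with 0.04% SRB, dye solubilized in 10 mM Tris base, absorbance read at 515 nm.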

MDA-MB-231 = assay: Antiproliferative activity against human MDA-MB-231 cells after 72 hrs by SRB assay; format: functional, cell-based; outline: as §1
[1] = Antiproliferative activity against human KBVIN cells after 72 hrs by SRB assay; format: functional, cell-based; outline: as §1
A549 [2] = assay: Antiproliferative activity against human A549 cells after 72 hrs by SRB assay; format: functional, cell-based
A549 [3] = assay: Cell cycle arrest in human A549 cells assessed as accumulation after 24 hrs by propidium iodide staining based flow cytometry; format: functional
Outline: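 A549 cells seeded at 75 000 per well 24 h before dosing, then treated 24 h at 1× or 3× the IC50 concentration. DMSO and 20 nM combretastatin A-4 served as controls. Floating plus trypsinized cells pooled, fixed in 70% EtOH overnight at –20 °C, stained with propidium iodide 30 min at 37 °C. DNA content analysed by flow cytometry for G2/M population.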

| IC50 (KB; Homo sapiens, KB, 72 h) | IC50 (MDA-MB-231; Homo sapiens, MDA-MB-231, 72 h) | IC50 (A549 [2]; Homo sapiens, A549, 72 h) | IC50 (A549 [2]; a549) | IC50 (KB; kb) | IC50 (MDA-MB-231; mda-mb-231) | SMILES | IC50 ([1]; Homo sapiens, KBVIN, 72 h) | Activity (A549 [3]) | IC50 [1] |
| --- | --- | --- | --- | --- | --- | --- | --- | --- | --- |
| 5.4 µM | 8.8 µM | 4.8 µM | – | – | – | COc1cc(/C=C2\C(=O)OCC2Cc2ccc3c(c2)OCO3)cc(OC(=O)[C@@H](N)Cc2ccccc2)c1OC (stereo not given in full) | 4.95 µM | – | – |
| > 40 µM | > 40 µM | > 40 µM | – | – | – | COc1cc(/C=C2\C(=O)OC\C2=C\c2ccc3c(c2)OCO3)cc(OC)c1OC(=O)CN(C)C | > 40 µM | – | – |
| > 40 µM | > 40 µM | > 40 µM | – | – | – | COc1cc(/C=C2\C(=O)OC\C2=C\c2ccc3c(c2)OCO3)cc(OC)c1O | > 40 µM | – | – |
| 4.98 µM | 9.04 µM | – | 3.32 µM | – | – | COc1cc(/C=C2\C(=O)OCC2Cc2ccc3c(c2)OCO3)cc(OC(=O)CN(C)C)c1OC (stereo not given) [listing 1 of 3 here] | 4.51 µM | – | – |
| 34 µM | > 40 µM | 35.2 µM | – | – | – | COc1cc(/C=C2\C(=O)OC\C2=C\c2ccc3c(c2)OCO3)cc(OC)c1OC | 28.3 µM | – | – |
| – | – | – | – | – | – | COc1cc(/C=C2\C(=O)OCC2Cc2ccc3c(c2)OCO3)cc(OC(=O)CN(C)C)c1OC (stereo not given) [listing 2 of 3 here] | – | Dose-dependent effect | – |
| – | – | – | 5.93 µM | 8.71 µM | 9.37 µM | COc1cc(/C=C2\C(=O)OCC2Cc2ccc3c(c2)OCO3)cc(OC)c1OC(=O)CN(C)C (stereo not given) [listing 1 of 2 here] | – | – | 7.06 µM |
| 9.9 µM | 5.88 µM | 5.5 µM | – | – | – | COc1cc(/C=C2\C(=O)OCC2Cc2ccc3c(c2)OCO3)cc(OC)c1OC (racemic) | 5.51 µM | Dose-dependent effect | – |
| – | – | – | – | – | – | COc1ccc(/C=C\c2cc(OC)c(OC)c(OC)c2)cc1O | – | Dose-dependent effect | – |
| 9.2 µM | 9.73 µM | 5.97 µM | – | – | – | COc1cc(/C=C2\C(=O)OCC2Cc2ccc3c(c2)OCO3)cc(OC)c1OC(=O)[C@@H](N)Cc1ccccc1 (stereo not given in full) | 7.59 µM | – | – |
| > 40 µM | > 40 µM | > 40 µM | – | – | – | COc1cc(/C=C2\C(=O)OC\C2=C\c2ccc3c(c2)OCO3)cc(OC(=O)CN(C)C)c1OC | > 40 µM | – | – |
| > 40 µM | > 40 µM | > 40 µM | – | – | – | COc1cc(/C=C2\C(=O)OC\C2=C\c2ccc3c(c2)OCO3)cc(OC)c1OC(=O)[C@@H](N)Cc1ccccc1 | > 40 µM | – | – |
| 34 µM | > 40 µM | 31.2 µM | – | – | – | COc1cc(/C=C2\C(=O)OC\C2=C\c2ccc3c(c2)OCO3)cc(O)c1OC | 29 µM | – | – |
| > 40 µM | > 40 µM | > 40 µM | – | – | – | COc1cc(/C=C2\C(=O)OC\C2=C\c2ccc3c(c2)OCO3)cc(OC(=O)[C@@H](N)Cc2ccccc2)c1OC | > 40 µM | – | – |
| 6.47 µM | 8.81 µM | 5.72 µM | – | – | – | Cc1cc(/C=C2\C(=O)OCC2Cc2ccc3c(c2)OCO3)ccc1F (stereo not given) | 5.51 µM | – | – |
| > 40 µM | > 40 µM | > 40 µM | – | – | – | Cc1cc(/C=C2\C(=O)OC\C2=C\c2ccc3c(c2)OCO3)ccc1F | > 40 µM | – | – |
| 11.5 µM | > 40 µM | 6.17 µM | – | – | – | COc1cc(/C=C2\C(=O)OCC2Cc2ccc3c(c2)OCO3)cc(OC)c1O (stereo not given) | 6.78 µM | – | – |
| 5.18 µM | 8.55 µM | 4.32 µM | – | – | – | COc1cc(/C=C2\C(=O)OCC2Cc2ccc3c(c2)OCO3)cc(O)c1OC (stereo not given) | 4.84 µM | – | – |
| – | – | 5.02 µM | – | 5.53 µM | 8.91 µM | COc1cc(/C=C2\C(=O)OCC2Cc2ccc3c(c2)OCO3)cc(OC(=O)CN(C)C)c1OC (stereo not given) [listing 3 of 3 here] | – | – | 5.34 µM |
| – | – | 6.15 µM | – | 18.1 µM | 29 µM | COc1cc(/C=C2\C(=O)OCC2Cc2ccc3c(c2)OCO3)cc(OC)c1OC(=O)CN(C)C (stereo not given) [listing 2 of 2 here] | – | – | 17.6 µM |
